Key:
Assay type in all cases: functional, Mus musculus
L1210 [1] = assay: Post inoculation lifespan was determined in L1210 Inoculated mice at a dose of 22 mg/Kg after a single treatment
How it was run: (§1)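 BDF1 female mice (~18 g) received 1 × 10⁶ L1210 cells ip on day 0, then one ip bolus at 24 h in 0.01 mL/g (dose = 10 × solubility in mg/mL; water, or Me₂SO if insoluble). Controls got 0.9% NaCl. Six mice per treatment group. %T/C = mean life span of treated / mean life span of controls × 100. Deaths assigned to leukemia or toxicity from timing and necropsy.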

L1210 [2] = assay: Percentage of L1210 cells killed was determined in L1210 Inoculated mice at a dose of 22 mg/kg after a single treatment
How it was run: (§2)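 BDF1 female mice (~18 g) inoculated ip on day 0 with 1 × 10⁶ L1210 leukemia cells. Single ip bolus 24 h later, prepared just before use and given in 0.01 mL/g body weight (mg/kg dose = 10 × solubility in mg/mL; water, or Me₂SO if insoluble). Six mice per group. Percent of viable leukemia cells killed estimated from inoculum size versus life span data.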

L1210 [3] = assay: Post inoculation lifespan was determined in L1210 Inoculated mice at a dose of 173 mg/Kg after a single treatment; how it was run: as §1
L1210 [4] = assay: Percentage of L1210 cells killed was determined in L1210 Inoculated mice at a dose of 173 mg/kg after a single treatment; how it was run: as §2
L1210 [5] = assay: Post inoculation lifespan was determined in L1210 Inoculated mice at a dose of 104 mg/Kg; how it was run: as §1
L1210 [6] = assay: Percentage of L1210 cells killed was determined in L1210 Inoculated mice at a dose of 104 mg/kg after a single treatment; how it was run: as §2
L1210 [7] = assay: Percentage of L1210 cells killed was determined in L1210 Inoculated mice at a dose of 37 mg/kg after a single treatment; how it was run: as §2
L1210 [8] = assay: Post inoculation lifespan was determined in L1210 Inoculated mice at a dose of 37 mg/Kg after a single treatment; how it was run: as §1
L1210 [9] = assay: Post inoculation lifespan was determined in L1210 Inoculated mice at a dose of 62 mg/Kg; how it was run: as §1
L1210 [10] = assay: Percentage of L1210 cells killed was determined in L1210 Inoculated mice at a dose of 62 mg/kg after a single treatment; how it was run: as §2
L1210 [11] = assay: Percentage of L1210 cells killed was determined in L1210 Inoculated mice at a dose of 480 mg/kg after a single treatment; how it was run: as §2
L1210 [12] = assay: Post inoculation lifespan was determined in L1210 Inoculated mice at a dose of 480 mg/Kg after a single treatment; how it was run: as §1
L1210 [13] = assay: Post inoculation lifespan was determined in L1210 Inoculated mice at a dose of 13 mg/Kg after a single treatment; how it was run: as §1
L1210 [14] = assay: Percentage of L1210 cells killed was determined in L1210 Inoculated mice at a dose of 13 mg/kg after a single treatment; how it was run: as §2
L1210 [15] = assay: Post inoculation lifespan was determined in L1210 Inoculated mice at a dose of 62 mg/Kg after a single treatment; how it was run: as §1
L1210 [16] = assay: Post inoculation lifespan was determined in L1210 Inoculated mice at a dose of 104 mg/Kg after a single treatment; how it was run: as §1
L1210 [17] = assay: Post inoculation lifespan was determined in L1210 Inoculated mice at a dose of 8.1 mg/Kg after a single treatment; how it was run: as §1
L1210 [18] = assay: Percentage of L1210 cells killed was determined in L1210 Inoculated mice at a dose of 8.1 mg/kg after a single treatment; how it was run: as §2

## CC(=O)OC[C@H]1O[C@@H](n2cnc3c([S+](N)[O-])nc(N)nc32)[C@H](OC(C)=O)[C@@H]1OC(C)=O (stereo partly specified)
L1210 [1]
  T/C: 99%
L1210 [2]
  Activity: 0%

## NS(=O)(=O)c1ncnc2c1ncn2[C@@H]1O[C@H](CO)[C@@H](O)[C@H]1O
L1210 [3]
  T/C: 147%
L1210 [4]
  Activity: 98.36%

## NS(=O)(=O)c1[nH]cnc2ncnc1-2
L1210 [5]
  T/C: 134%
L1210 [6]
  Activity: 95.48%

## Nc1nc(S(N)(=O)=O)c2[nH]cnc2n1
L1210 [1]
  T/C: 103%
L1210 [2]
  Activity: 20.78%

## Nc1nc([S+](N)[O-])c2[nH]cnc2n1 (stereo unspecified)
L1210 [1]
  T/C: 113%
L1210 [2]
  Activity: 67.94%

## NSc1[nH]c(N)nc2ncnc1-2
L1210 [7]
  Activity: 99.04%
L1210 [8]
  T/C: 159%

## O=S(=O)(F)c1[nH]cnc2ncnc1-2
L1210 [9]
  T/C: 115%
L1210 [10]
  Activity: 73.54%

## NSc1ncnc2c1ncn2C1O[C@H](CO)[C@@H](O)[C@H]1O (stereo partly specified)
L1210 [11]
  Activity: 97.82%
L1210 [12]
  T/C: 149%

## C[C@H]1OC(n2cnc3c(SN)nc(N)nc32)[C@H](O)[C@@H]1O (stereo partly specified)
L1210 [13]
  T/C: 136%
L1210 [14]
  Activity: 95.9%

## Nc1nc(S(N)(=O)=O)c2ncn(C3O[C@H](CO)[C@@H](O)[C@H]3O)c2n1 (stereo partly specified)
L1210 [15]
  T/C: 128%
L1210 [10]
  Activity: 92.4%

## NSc1nc(N)nc2c1ncn2C1O[C@H](CO)[C@@H](O)[C@H]1O (stereo partly specified)
L1210 [1]
  T/C: 170%
L1210 [2]
  Activity: 99.84%

## C[C@H]1OC(n2cnc3c(S(N)(=O)=O)nc(N)nc32)[C@H](O)[C@@H]1O (stereo partly specified)
L1210 [11]
  Activity: 94.38%
L1210 [12]
  T/C: 130%

## C[C@H]1OC(n2cnc3c(S)nc(N)nc32)[C@H](O)[C@@H]1O (stereo partly specified)
L1210 [7]
  Activity: 99.82%
L1210 [8]
  T/C: 169%

## Nc1nc([S+](N)[O-])c2ncn(C3O[C@H](CO)[C@@H](O)[C@H]3O)c2n1 (stereo partly specified)
L1210 [3]
  T/C: 167%
L1210 [4]
  Activity: 99.8%

## N[S+]([O-])c1ncnc2c1ncn2C1O[C@H](CO)[C@@H](O)[C@H]1O (stereo partly specified)
L1210 [15]
  T/C: 114%
L1210 [10]
  Activity: 70.87%

## C[C@H]1OC(n2cnc3c([S+](N)[O-])nc(N)nc32)[C@H](O)[C@@H]1O (stereo partly specified)
L1210 [6]
  Activity: 99.87%
L1210 [16]
  T/C: 172%

## Nc1nc(=S)c2ncn([C@@H]3O[C@H](CO)[C@@H](O)[C@H]3O)c2[nH]1 [THIOGUANOSINE]
L1210 [17]
  T/C: 147%
L1210 [18]
  Activity: 98.41%

## OC[C@H]1O[C@@H](n2cnc3c(S)ncnc32)[C@H](O)[C@@H]1O [THIOINOSINE]
L1210 [3]
  T/C: 150%
L1210 [4]
  Activity: 98.36%

Reference: ChEMBL document CHEMBL1125140, “Synthesis and in vivo antitumor activity of 2-amino-9H-purine-6-sulfenamide, -sulfinamide, and -sulfonamide and related purine ribonucleosides” (1990)
